Experimental data: PMC6440450 (International Journal of Nanomedicine, 2019)
Like-named read-outs stand apart in the source and are kept apart here.

Columns and labels:
HEL cells = test: Cell-cycle analysis; type: cell-based, human; settings: 72 hours, decitabine solution 1,000 nM
In short: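 HEL cells (RPMI 1640, 10% FBS, 1% antibiotics, 37°C, 5% CO2) were seeded at 5×10^4/well. After 24 h, they were treated with the test compound solution (1,000 nM), prodrug-loaded lipid nanocapsules (2,500 nM), excipient-matched blank nanocapsules or medium for 72 h. Cells were ethanol-fixed (70%, cold) and stained 15 min in the dark with 40 µg/mL propidium iodide plus 100 µg/mL RNase A. Phases were fitted by the Dean Jett Fox model. n=3 plates in triplicate; Mann–Whitney versus medium.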

[1] = phosphate buffer, 37°C, after 24 hours; cited from earlier work
[2] = decitabine solution, human plasma, same conditions, after 6 hours; cited from earlier work
[3] = cited from earlier work
[4] = tested on: human erythroleukemia cell line (HEL); test: In vitro cell proliferation; type: cell-based; settings: 72 hours exposure
In short: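 HEL cells were seeded at 5×10^3/well and treated 24 h later for 72 h. Doses were 12.5–2,500 nM for the lipid prodrug (free or nanocapsule-loaded) and 5–1,000 nM for the parent nucleoside; blank nanocapsules were excipient-matched. Pellets were frozen at −80°C for ≥48 h, then read by CyQuant. Medium-only wells defined 100% viability. Three independent experiments in quadruplicate; Mann–Whitney test.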

For Nc1ncn([C@H]2C[C@H](O)[C@@H](CO)O2)c(=O)n1 [Decitabine], the “Cells arrested in G2/M” value (HEL cells) is given as 17.2%, the Initial concentration recovered [1] is given as less than 50% and the Initial concentration recovered [2] is given as less than 40%. For the same compound, the Half-life in plasma [3] was 15 to 25 min and the “Concentration above which cell viability decreased” value [4] was “above 50 nM”.
